Reference: PMC2964879 (Biochemistry, 2010)
Values after ≈ are worked out from the molar mass of the structure shown.

Assays:
EntE = conditions: cited from earlier work
A. baumannii = test: Antibacterial activity; format: cell-based
BasE [1] = conditions: read-out: dissociation constant Kia; nonvaried substrate in eq 2; cited from earlier work
holo-BasF = test: ESI-TOF mass spectrometry of aryl acid loading onto holo-BasF by BasE; format: biochemical, A. baumannii AB900; conditions: 50 μM holo-BasF, 200 nM BasE, 250 μM aryl acid, 16 hours
Procedure, shortened: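 His-tagged BasF from A. baumannii AB900, expressed in E. coli, made holo in vitro with Sfp and CoA, then anion-exchange purified. Apo- and holo-BasF in the same buffer were reference samples. Samples were diluted in 50:50 water:acetonitrile with 0.1% formic acid and injected directly for ESI-TOF MS.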

BasE [2] = conditions: ATP-PPi exchange, saturating ATP; cited from earlier work
BasE [3] = biological target: T1, BasE (Acinetobacter baumannii, UniProt A0A0D5YGP3); conditions: for specificity constant, fold lower than DHB / kcat, fold decrease relative to DHB: relative to DHB; for KM, fold change relative to DHB: relative to DHB (increase in KM)
BasE [4] = biological target: T1, BasE; test: Kinetic inhibition experiments with the continuous coupled assay; format: biochemical, A. baumannii ATCC17978
[5] = test system: coupling enzymes inorganic pyrophosphatase and purine nucleoside phosphorylase; test: Counter-test on the coupling enzymes of the continuous assay; format: biochemical; conditions: 200 μM; data not shown
BasE [6] = biological target: T1, BasE; test: Fluorescence polarization displacement assay, BasE-AB900; format: binding, A. baumannii AB900; conditions: read-out: KD (FP) of the fluorescent probe
BasE [7] = biological target: T1, BasE; test: Fluorescence polarization displacement assay, BasE-ATCC; format: binding, A. baumannii ATCC17978; conditions: read-out: KD (FP) of the fluorescent probe
MbtA = conditions: cited from earlier work

In the case of `Nc1ncnc2c1ncn2[C@@H]1O[C@H](COS(=O)(=O)NC(=O)c2cccc(O)c2O)[C@@H](O)[C@H]1O` [Compound 5, 5′-O-[N-(2,3-dihydroxybenzoyl)sulfamoyl]adenosine], the “inhibition of EntE (inhibition and dissociation constants, in words)” value (EntE) is given as “slow tight-binding picomolar inhibitors” and the “antibacterial activity against A. baumannii” value (A. baumannii; unpublished results, D. Wilson and C. Aldrich) is given as “do not possess any antibacterial activity”.
For `O=C(O)c1cccc(O)c1O` [DHB, 2,3-dihydroxybenzoic acid], the Kd (BasE [1]) is listed as 2630 nM, the loading (holo-BasF) is listed as “full” and the Km (BasE [2]) is listed as 1.5 µM. The kcat (BasE [2]) was 3.5 s⁻¹.
With `O=C(O)c1cccc(O)c1` [Compound 3-HBA, 3-hydroxy benzoic acid] the “specificity constant, fold lower than DHB” value (BasE [3]) was 60 fold and the loading (holo-BasF) was “partial”.
For `O=C(O)c1cc(-c2ccccc2)nc2c1cnn2Cc1ccncc1` [Compound 8, 6-phenyl-1-(pyridin-4-ylmethyl)-1H-pyrazolo[3,4-b]pyridine-4-carboxylic acid], the “modality of inhibition with respect to DHB and ATP” value (BasE [4]) was “competitive inhibition with respect to both substrates”, the slow binding inhibition (BasE [4]; 10 min pre-incubation at 25 °C, data not shown) was “did not exhibit slow binding inhibition” and the “inhibition of the coupling enzymes” value [5] was “did not inhibit”.
With `Nc1ncnc2c1ncn2[C@@H]1O[C@H](COP(=O)(O)OP(=O)(O)OP(=O)(O)O)[C@@H](O)[C@H]1O` [ATP] the kcat (BasE [3]; substrate of BasE, coupled assay, 25 °C, pH 8.0) was 2.8 ± 0.2 s⁻¹ and the Km (BasE [3]; substrate of BasE, coupled assay, 25 °C, pH 8.0, nonvaried substrates saturating) was 300 ± 71 µM.
In the case of `CCCCCCCCCCCCc1cn(-c2nc(N)c3ncn([C@@H]4O[C@H](COS(=O)(=O)NC(=O)c5ccccc5O)[C@@H](O)[C@H]4O)c3n2)nn1` [Compound 7, 2-(4-n-dodecyl-1,2,3-triazol-1-yl)-5′-O-[N-(2-hydroxybenzoyl)sulfamoyl]adenosine], the MIC (A. baumannii; Acinetobacter baumannii) is reported as roughly 15 µM (≈ 10.5 µg/mL) and the antibacterial activity (A. baumannii; iron replete conditions) is reported as “inactive”.
With `Nc1ncnc2c1ncn2[C@@H]1O[C@H](COS(=O)(=O)NC(=O)c2ccccc2O)[C@@H](O)[C@H]1OCCOCCOCCNC(=O)c1ccc2c(c1)C(=O)OC21c2ccc(O)cc2Oc2cc(O)ccc21` [Compound 9, 2′-O-{2-[2-(2-{[(fluorescein-5-yl)carbonyl]amino}ethoxy)ethoxy]ethoxy}-5′-O-[N-(2-hydroxybenzoyl)sulfamoyl]adenosine] the Kd (BasE [6]) was 144 ± 9 nM and the Kd (BasE [7]) was 84 ± 6 nM.
In the case of `O=C(O)c1ccccc1` [BA, benzoic acid], the “kcat, fold decrease relative to DHB” value (BasE [3]) is reported as roughly 10 fold, the “specificity constant, fold lower than DHB” value (BasE [3]) is reported as “three orders of magnitude” and the “KM, fold change relative to DHB” value (BasE [3]) is reported as roughly 100 fold. For the same molecule, the loading (holo-BasF) was “partial”.
In the case of `O=C(O)c1ccccc1O` [SAL, 2-hydroxybenzoic acid], the “kcat, fold decrease relative to DHB” value (BasE [3]) is reported as roughly 3 fold, the “specificity constant, fold lower than DHB” value (BasE [3]) is reported as “approximately 6 fold” and the “KM, fold change relative to DHB” value (BasE [3]) is reported as “approximately 2 fold”. For the same molecule, the loading (holo-BasF) was “partial”.
In the case of `Nc1nc(-c2ccccc2)nc2c1ncn2[C@@H]1O[C@H](COS(=O)(=O)NC(=O)c2ccccc2O)[C@@H](O)[C@H]1O` [5′-O-[N-(2-hydroxybenzoyl)sulfamoyl]-2-phenyladenosine], the binding constant (MbtA) is listed as “subnanomolar”.
